Reference: PubChem BioAssay AID651560 (Sanford-Burnham Center for Chemical Genomics, 2012)
Screen size: about 360,000 compounds; about 820 (0.23%) were called active. The full list was thinned out, with actives kept by preference. Unmarked numbers belong to inactive results.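 The calls were made as follows: active = compounds that cut the enzyme signal by at least half of the control window in the single-dose screen; inactive = the rest.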

The compounds below were run against Low molecular weight phosphotyrosine protein phosphatase (Homo sapiens) (UniProt P24666) (assay: LMPTP phosphatase inhibitors, primary screen, biochemical, fluorescence intensity, uHTS (AID 651560;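 also: plate controls were DMSO wells with enzyme plus substrate for no effect and substrate without enzyme for full effect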)). Details: recombinant LMPTP-A, OMFP fluorogenic substrate, at 20 µM, hits give high values.
How it was run: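 Buffer or medium: Bis-Tris pH 6.0, DTT, detergent; Assay system: LMPTP-A enzyme; Quantity: 0.625 nM enzyme; Detection: endpoint fluorescence intensity; Times: 50 min dark incubation at room temperature; Controls: substrate-only low control, DMSO enzyme-plus-substrate high control; Doses: single 20 µM dose; Read-out: percent inhibition versus substrate-only and uninhibited controls; Reagent: 400 µM OMFP.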

Chain of Low molecular weight phosphotyrosine protein phosphatase (Homo sapiens) (P24666 whole entry, looked up): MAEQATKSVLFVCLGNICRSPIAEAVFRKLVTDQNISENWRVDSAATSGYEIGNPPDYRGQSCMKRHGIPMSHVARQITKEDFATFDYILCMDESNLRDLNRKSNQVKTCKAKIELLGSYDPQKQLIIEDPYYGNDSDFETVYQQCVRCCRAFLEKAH

Row | Structure (SMILES) | inhibition
1 | COc1cccc(C(O)c2nc(-c3ccc(C)c(C)c3)cs2)c1 (configuration not stated) | 3.13%
2 | O=S(=O)(c1ccc(Cl)cc1)N1CCCN(c2ccc(C(F)(F)F)cn2)CC1 | 2.43%
3 | CCCc1c(C)nc2scc(-c3ccc(Cl)cc3)n2c1=O | -0.6%
4 | COc1cc(N2C(=O)c3ccccc3C2=O)c(Cl)cc1C(=O)OCC(=O)N1CCOCC1 | 0.755%
5 | COc1cccc(N(C(=O)c2ccn[nH]2)C2(C(=O)Nc3c(C)cccc3C)CCCCC2)c1 | -0.749%
6 | O=C(O)c1ccccc1OCc1ccccc1Cl | -0.307%
7 | Cc1cccc(OCC(O)CN2CCN(CCN3C(=O)c4cccc5cccc(c45)C3=O)CC2)c1C (configuration not stated) | 8.73%
8 | Cn1c(C(=O)OC(C(=O)NC2CCCCC2)c2ccccn2)cc2sccc21 (configuration not stated) | 0.323%
9 | CCC1CCCCN1C(=O)CSc1nc(C)cc(C)n1 (configuration not stated) | -0.356%
10 | COC(=O)c1sc(C(F)(F)F)c(-c2ccccc2)c1S(=O)(=O)N(C)C | -0.149%
11 | O=c1c(-c2ccccc2)cnc2n1CCS2 | -1.57%
12 | CCCN1C(=O)C(NS(=O)(=O)c2ccc(N)cc2)(C(F)(F)F)C(C(=O)OC)=C1C (configuration not stated) | -1.38%
13 | O=C(NCc1ccc2c(c1)OCO2)c1c(O)nc2sccn2c1=O | 53.5% (active)
14 | CCOc1ccccc1NC(=O)C1CCCN(C(=O)Nc2ccccc2)C1 (configuration not stated) | -1.09%
15 | O=C(COC(=O)C1CC2CCCC(C1)C2=O)NC(=O)c1ccccc1 (configuration not stated) | -0.507%
16 | COc1ccccc1C(CNC(=O)c1cccc(NS(=O)(=O)c2ccc(Br)cc2)c1)N(C)C (configuration not stated) | -1.5%
17 | Cc1ccc(S(=O)(=O)N[C@@H](Cc2ccccc2)C(=O)N2CCC(C(=O)N[C@H](C(=O)O)C(C)O)CC2)cc1 (some centres not stated) | -1.25%
18 | COC(=O)c1ccc(C23CC4(C2)[C@H](CN(Cc2cccnc2)[C@@H]4c2ccccc2)C3c2ccc(Cl)nc2)cc1 (some centres not stated) | 8.71%
19 | O=C(CCN1C(=O)[C@@H]2Cc3ccccc3CN2C1=O)NCc1ccccc1 | 0.0399%

Row | Structure (SMILES) | inhibition
20 | CNc1cnc(-c2cc(OC)c(OC)c(OC)c2)cn1 | 0.718%
21 | COc1ccc2c(C)c(CCC(=O)NC3CC3)c(=O)oc2c1C | -1.16%
22 | Cc1cc2c(cc1C)N(C(=O)CN1C(=O)c3ccccc3C1=O)C(C)(C)c1ssc(=S)c1-2 | 2.43%
23 | C=CCn1c(=O)c(C(=O)NCc2ccc3c(c2)OCO3)c(O)c2ccccc21 | 2.01%
24 | O=C(O)COCC(=O)NCc1csc2ccc(Cl)cc12 | -1.97%
25 | Cn1c(SCC(=O)Nc2ccc(Cl)cc2)nc(O)cc1=O | -0.456%
26 | O=C(CCc1nc2sc3c(c2c(=O)[nH]1)CCCC3)NCC(=O)Nc1ccccc1Br | 9.36%
27 | Cc1ccccc1OCC(=O)NNC(=O)c1ccc(-n2cncn2)c([N+](=O)[O-])c1 | -1.02%
28 | COC(=O)CN1C(C)=Nc2ccc(Br)cc2C1c1ccccc1 (configuration not stated) | -0.193%
29 | Cn1c(=O)c(=O)n(C)c2cc(S(=O)(=O)CCC(=O)N3CCCCC3)ccc21 | -0.491%
30 | CC(Oc1ccc(F)cc1F)C(=O)/C=C/N(C)C (configuration not stated) | 0.234%
31 | O=C(c1ccccc1)c1ccc2nc(N3CCCCC3)c3nncn3c2c1 | 2.58%
32 | O=c1c2ccccc2nnn1CSc1nc2sc3c(c2c(=O)n1CC1CCCO1)CCC3 (configuration not stated) | 4.21%
33 | O=C(COc1ccc(Cl)cc1Cl)NCCCNC(=O)c1cnccn1 | -0.724%
34 | Cc1ccc(Cc2c(-c3ccc(Cl)cc3)nc3c4ccccc4ccn23)cc1 | 6.26%
35 | O=C(NN=Cc1ccccc1O)NN=Cc1ccccc1O | 61.8% (active)
36 | Cc1ccc(C(=O)N/C(=C\c2ccco2)C(=O)N2CCSCC2)cc1C | -0.858%
37 | COCCNc1nc(NCc2ccc(NC(C)=O)cc2)c2sccc2n1 | 51.4% (active)
38 | CCn1ccnc1CNC(=O)CC1C(=O)NCCN1Cc1ccc(F)cc1Cl (configuration not stated) | 1.38%

Row | Structure (SMILES) | inhibition
39 | C[C@@H]1CN([C@@H](C)CO)C(=O)CCCn2nncc2CO[C@@H]1CN(C)S(=O)(=O)c1ccc(-c2ccccc2)cc1 | -1.91%
40 | O=S(=O)(c1ccc(F)cc1)N1CCN(C(=S)NCc2ccco2)CC1 | 0.0562%
41 | CCN1CCN(C(=O)c2cc3cc4ccc(OC)cc4nc3s2)CC1 | 0.833%
42 | CCOc1ccc(OCC)c(NC(=O)CSc2nnc(Cn3cnc4ccccc43)n2C)c1 | -0.816%
43 | Cc1cc(N2C(=O)C(O)=C(C(=O)c3ccc(C)o3)C2c2ccc(OCc3ccccc3)cc2)no1 (configuration not stated) | 52.5% (active)
44 | CCCn1c(N)c(N(CCOC)C(=O)C2CCCC2)c(=O)[nH]c1=O | -0.34%
45 | COc1ccc(OC)c(Nc2nc(-c3ccc(O)c(O)c3)cs2)c1 | 62.5% (active)
46 | Cc1ccc(C(=O)NNC(=O)c2cc3cc4ccccc4nc3s2)cc1 | 50.6% (active)
47 | CCOCCCNC(=O)C(NC(=O)Cc1c[nH]c2ccccc12)c1ccc(OC)cc1 (configuration not stated) | -1.16%
48 | N#Cc1cc([N+](=O)[O-])ccc1Oc1cccc(/C=N/NC(=O)c2ccc(Cl)cc2)c1 | 0.464%
49 | CC1(C)C2CC=C(/C=N/NC(=O)c3ccc(Cl)cc3)C1C2 (configuration not stated) | -2.83%
50 | C=CC1=C(C(=O)O)N2C(=O)[C@@H](NC(=O)/C(=N/OCC(=O)O)c3csc(N)n3)[C@H]2SC1 | 77.9% (active)
51 | COc1cccc(CNC(=O)C(=O)NCCC2CCCCN2S(=O)(=O)c2ccc(C)cc2)c1 (configuration not stated) | 0.141%
52 | CCc1ccc(CCC(=O)Nc2ccc(S(N)(=O)=O)cc2)o1 | -1.91%
53 | CCN(CCn1cccn1)Cc1cn[nH]c1-c1ccc(OC)cc1F | -1.15%
54 | O=c1cc(N2CCCCC2)c(-c2ccccc2)nn1Cc1cccc(F)c1 | -0.671%
55 | Cc1csc(NC(=O)CSc2nnc(-c3cccnc3)o2)n1 | -0.391%
56 | O=c1ccc2cc(S(=O)(=O)N3CCN(c4ccccc4)CC3)ccc2o1 | -2.32%
57 | Brc1cnc2ccccc2c1N1CCCCC1 | 4.39%
